# DNMT1 block = DNMT1 (human) enzyme inhibition; P26358; DNMT1 molecular beacon, Hinp1I cleavage, fluorescence; inhibition (reported as % activation of signal), % at 10 µM; 360,000 compounds, 0.83% hits; in the data active = inhibition above about 50%
# Scp-1 inhibitor = Scp-1 (human) phosphatase inhibition; Q9GZU7; 340,000 compounds, 0.88% hits; Recombinant Scp1, phosphopeptide, malachite green phosphate absorbance; inhibition, % at 20 µM;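 active = inhibition above about 50% at 20 µM, limit read from the data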;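 also: plate controls were DMSO wells with enzyme for no effect and wells lacking enzyme for full effect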
# Target sequence (Q9GZU7 76-261 limits assumed): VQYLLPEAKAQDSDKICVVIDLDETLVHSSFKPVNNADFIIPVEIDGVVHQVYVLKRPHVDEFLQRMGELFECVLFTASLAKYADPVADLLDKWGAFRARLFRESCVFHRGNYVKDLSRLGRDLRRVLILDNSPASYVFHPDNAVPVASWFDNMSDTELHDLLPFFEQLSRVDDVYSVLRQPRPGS
#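 Test system: SCP-1 phosphatase catalytic domain, residues 76-261; measured by: colorimetric phosphate reagent with accelerator and stabiliser, absorbance at 630 nm; timing: enzyme reaction 45 min at room temperature, colour 5 min, stabilisation 30 min; also added: Phosphorylated 17-residue peptide substrate; compound dosing: one concentration, 20 µM, with 1.0% DMSO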
# HKDC1 inhibitor = HKDC1 (human) hexokinase inhibition; Q2TB90; recombinant HKDC1, G6PDH/diaphorase resazurin coupled fluorescence; inhibition, % at 20 µM; 340,000 compounds, 0.16% hits; AID 493160;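 active = inhibition above about 35% when tested at 20 µM, limit read from the data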;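 also: plate controls were DMSO wells with enzyme for no effect and DMSO wells lacking enzyme for full effect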
#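 Assay system: in-house recombinant HK5 (HKDC1) enzyme. Input: HKDC1 at 5 µg/mL. Medium: Tris pH 8.0 buffer with MgCl2, Tween-20, BSA, BME. Dosing: single 20 µM dose. Schedule: 90 min reaction incubation at room temperature, dark. Signal: resazurin-to-resorufin fluorescence via G6PDH and diaphorase coupling, 525/613 nm. Controls: DMSO-enzyme wells negative, buffer-substituted wells positive.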
# SUMO1 PPI mod = modulators of human SUMO1-mediated protein-protein interactions; 360,000 compounds, 0.33% hits; inhibition, % at 20 µM; AID 602429; P63165; SUMO1 binding to a labelled peptide, TR-FRET, 1 h; in the data active = inhibition above about 37%
# Target sequence (P63165 whole entry, looked up): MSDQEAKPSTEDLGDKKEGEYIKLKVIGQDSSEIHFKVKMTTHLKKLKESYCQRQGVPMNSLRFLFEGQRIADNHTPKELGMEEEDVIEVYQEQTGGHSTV
# STEP inh = blocks human striatal-enriched tyrosine phosphatase; inhibition, % at 20 µM; recombinant STEP, OMFP fluorogenic substrate, fluorescence; 360,000 compounds, 0.25% hits; P54829;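 active = inhibition at 20 µM, scaled per plate between control wells, above about 37%, limit read from the data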;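 also: 0% = DMSO with enzyme and substrate and 100% = substrate only without enzyme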
#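 System: STEP phosphatase, cell-free reaction; Buffer or medium: Bis-Tris pH 6.0 buffer with DTT, detergent; Incubation: 20 min at room temperature, dark; Measured by: fluorescence, 480/540 nm.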
# LMPTP block = LMPTP (human) inhibition; P24666; inhibition, % at 20 µM; AID 651560; recombinant LMPTP-A, OMFP fluorogenic substrate, fluorescence intensity; 360,000 compounds, 0.22% hits;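 active = compounds that cut the enzyme signal by at least half of the control window in the single-dose screen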;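 also: plate controls were DMSO wells with enzyme plus substrate for no effect and substrate without enzyme for full effect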
# Target sequence (P24666 whole entry, looked up): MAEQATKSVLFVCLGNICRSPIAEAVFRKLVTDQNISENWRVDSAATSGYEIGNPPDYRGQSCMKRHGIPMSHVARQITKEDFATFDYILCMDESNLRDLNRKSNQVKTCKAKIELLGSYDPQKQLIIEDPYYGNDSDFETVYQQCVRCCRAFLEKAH
#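 Buffer or medium: Bis-Tris pH 6.0, DTT, detergent; Assay system: LMPTP-A enzyme; Quantity: 0.625 nM enzyme; Detection: endpoint fluorescence intensity; Times: 50 min dark incubation at room temperature; Controls: substrate-only low control, DMSO enzyme-plus-substrate high control; Doses: single 20 µM dose; Read-out: percent inhibition versus substrate-only and uninhibited controls; Reagent: 400 µM OMFP.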
# Scp1 confirm = confirmation of human Scp-1 phosphatase inhibitors. AID 540281. shares compounds with Scp-1 inhibitor. recombinant SCP-1 catalytic domain, phosphate release, malachite green absorbance. inhibition, % at 20 µM. 2,500 compounds, 61% hits;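 also: plate controls were DMSO with enzyme for no effect and buffer wells lacking enzyme for full effect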
# Scp-1 MG ctr = counter-screen for Scp-1 inhibitors: colorimetric interference; shares compounds with Scp-1 inhibitor; apparent inhibition (interference), % at 20 µM; Colorimetric interference counterscreen, malachite green absorbance 630 nm; AID 540313; 2,500 tested, under 10 active;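 also: compounds added after enzyme reaction finished so only phosphate colour detection is probed; plate controls were DMSO wells with completed Scp-1 reaction for no effect and substrate wells lacking enzyme for full effect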
# Scp-1 Tm shift = binds human Scp-1, shifting its melting temperature; shares compounds with Scp-1 inhibitor; Recombinant SCP1, Sypro Orange thermal shift Tm; thermal shift relative to vanadate control, % at 40 µM; 1,500 compounds, 25% hits;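 active = substances whose mean melting-temperature shift, as a percentage of the reference inhibitor's shift, reaches about 5.3%, limit read from the data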;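 also: 0% = Tm of DMSO wells and 100% = Tm with sodium orthovanadate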
# HKDC1 act conf = HKDC1 (human) activation, single-dose confirmed; AID 504708; recombinant HKDC1, G6PDH/diaphorase resazurin fluorescence; active compounds read low; 740 compounds, 14% hits; inhibition, % at 20 µM; shares compounds with HKDC1 inhibitor;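 active = inhibition at or below a set negative limit, negative inhibition meaning the enzyme was activated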
# Beacon interf DR = beacon fluorescence artifact, dose response counter-screen; molecular beacon fluorescence, spectral interference counter-screen; IC50, µM; shares compounds with DNMT1 block; 200 tested, under 10 active; AID 602382; call rule not given here
# DNMT1 confirm = DNMT1 inhibition confirmation, single concentration | shares compounds with DNMT1 block | DNMT1 molecular beacon HinP1I cleavage, fluorescence | inhibition, % at 10 µM | 2,300 compounds, 8% hits;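 active = average inhibition of at least 30% in the single-concentration confirmation test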
# DNMT1 interf = counter-screen for DNMT1 inhibitors: spectral interference; shares compounds with DNMT1 block; DNMT1 molecular beacon spectral interference counterscreen, fluorescence 485/520; activation (fluorescence interference), % at 10 µM; 2,300 compounds, 1% hits; AID 602387;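 active = activation of at least 30% at 10 µM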;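 also: DNMT1 catalytic domain with a HinP1I cleavage step and a FAM/dabcyl DNA beacon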
# Active calls of the source: *; · = no result shown. This is a sample that favours compounds with a hit; in the whole collection about 1.8% have one here.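 The calls were made as follows, unless noted: active = inhibition of at least 30% at 20 µM; inactive = the rest.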
SMILES,DNMT1 block,Scp-1 inhibitor,HKDC1 inhibitor,SUMO1 PPI mod,STEP inh,LMPTP block,Scp1 confirm,Scp-1 MG ctr,Scp-1 Tm shift,DNMT1 confirm,DNMT1 interf,others
COc1ccc(N2Cc3cccc(C(=O)N4CCOCC4)c3C2=O)cc1,0,1,-4,0,5,-2,·,·,·,·,·,
C=CCn1c(SCC(=O)NCCCC)nc2scc(-c3ccco3)c2c1=O,100*,73*,6,10,3,16,69*,-16,-3,2,1,
CCC1=NN2C(=N)/C(=C\c3ccc(OCc4cc(=O)n5nc(CC)sc5n4)c(OC)c3)C(=O)N=C2S1,87*,75*,34,44*,0,3,51*,-8,3,15,0,HKDC1 act conf=23
COc1cccc(NC(=O)N(C)C[C@H]2OCc3cnnn3CCCC(=O)N([C@H](C)CO)C[C@@H]2C)c1,2,·,·,10,-1,-2,·,·,·,·,·,
Cc1cc(C(=O)NCc2ccc(C(=O)O)o2)c(C)o1,78*,56*,-13,4,4,0,52*,-10,-13,8,2,
N#Cc1ccccc1CN1C(=O)S/C(=C/c2cccn2-c2ccc(C(=O)O)cc2)C1=O,106*,92*,12,-13,12,14,63*,-21,-3,4,1,
CC1=CCC(C(=O)O)C(C(=O)NC2CCCCC2)C1 (centres undefined),79*,100*,-2,51*,22,1,75*,-7,-23,0,2,
Cc1cc(NC(=O)CSc2nc(C)c(C)c(=O)[nH]2)no1,3,0,2,3,0,-1,·,·,·,·,·,
Cc1ccc(/C=C2/C(=N)N3N=C(CC(=O)N4CCCC4)SC3=NC2=O)o1,2,-5,-1,-14,0,1,·,·,·,·,·,
Cc1ccccc1NC(=O)CSc1ccsc1[N+](=O)[O-],104*,72*,0,6,18,50,62*,-15,14*,49*,-2,Beacon interf DR=>99
N#CC(C#N)=Cc1cccn1-c1ccc(C(=O)O)cc1,101*,70*,15,-6,24,7,61*,-13,1,21,-1,
CC1=C(C)CC(C(=O)NC2CCCC2)C(C(=O)O)C1 (centres undefined),1,-5,3,-3,-1,-1,·,·,·,·,·,
Cc1nnc(SCC(=O)Nc2cccc(S(=O)(=O)N3CCCC3)c2)n1C1CC1,-1,·,·,3,-2,0,·,·,·,·,·,
Cc1ccoc1C(=O)NCc1occc1C(=O)O,57*,50*,6,9,14,-1,34*,-18,-4,-1,0,
Cc1cccc(NS(=O)(=O)c2ccc(C(=O)N3CCN(c4ccccc4O)CC3)cc2)c1C,-7,-5,3,-5,-4,2,·,·,·,·,·,
CC(=O)c1c(C)oc2ccc(NS(=O)(=O)c3ccc(C)cc3)cc12,3,-4,-7,-1,0,3,·,·,·,·,·,
Cc1cccc(C(=O)OCC(=O)c2ccc(CC(=O)N3CCOCC3)s2)c1C,50*,85*,8,-14,3,5,60*,-19,4,4,5,
O=C(CNC(=O)c1cccc(OC(F)F)c1)OCC(=O)c1ccccc1,-2,-1,-2,1,-2,-2,·,·,·,·,·,
N=C1/C(=C\c2ccc(Br)o2)C(=O)N=C2SC(CC(=O)N3CCCCC3)=NN12,94*,80*,11,46*,18,34,48*,-11,12*,15,6,
NC(=O)Cc1ccc(C(=O)CSc2nnc(-c3ccncc3)n2C2CC2)s1,78*,79*,11,15,0,57*,82*,5,7.0*,8,-1,
Cc1ccc(C)c(S(=O)(=O)Nc2ccc3oc(C)c(C(=O)O)c3c2)c1,83*,70*,12,51*,64*,23,64*,-13,12*,16,-1,
O=C(CNC(=O)c1cccc(OC(F)F)c1)OCc1cc(=O)n2cc(Br)ccc2n1,108*,61*,-5,-19,0,11,58*,-10,3,3,6,
O=C(/C=C/c1ccco1)N1CCN(S(=O)(=O)c2ccccc2)CC1,66*,73*,-1,6,18,10,70*,-10,-10,4,4,
CCOc1ccccc1C(O)C1=CC(=O)c2ccccc2C1=O (centres undefined),96*,75*,15,9,2,27,54*,-19,14*,11,-3,
Cc1cccc(C(=O)OCC(=O)N2CC(C)OC(C)C2)c1C (centres undefined),1,1,-1,-6,0,-1,·,·,·,·,·,
Cc1ccc(S(=O)(=O)Cc2ccc(C(=O)N3CCc4ccccc4C3)o2)cc1,81*,76*,3,0,5,8,54*,-19,-1,5,4,
COc1ccc(C(=O)NC2CCc3ccccc32)cc1OC1CCN(C(C)C)CC1 (centres undefined),-1,-5,-6,6,-1,0,·,·,·,·,·,
CC1=CC(=O)c2ccccc2C1=O,-21,-9,0,-30,-3,0,·,·,·,·,·,
O=C(COc1cccnc1[N+](=O)[O-])Nc1ncc(Cl)cc1Cl,83*,62*,11,15,1,10,63*,-13,10.0*,3,-2,
N#CCCN(C(=O)CSc1nnc(-c2ccncc2)n1C1CC1)c1ccccc1,4,-7,0,5,-2,-2,·,·,·,·,·,

# Compound activity from PubChem BioAssay.
